# bIAP inh – blocks bovine intestinal alkaline phosphatase activity; purified bovine IAP, CDP-star luminescence, 30 min; inhibition, % at 20 µM; 190,000 tested, under 10 active; AID 1019;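 active = over 50% inhibition of intestinal alkaline phosphatase at 20 µM in the single-dose screen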
#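 Assay system – bovine IAP enzyme · Quantity – bovine IAP at 1/65,000,000 final dilution · Detection – CDP-star luminescence signal · Times – 30 min reaction at room temperature · Also added – CDP-star substrate at 30 µM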
# hIAP activ – human IAP activation. P09923. purified human IAP, CDP-Star luminescence, 30 min; hits give high values; 1 = vehicle-only enzyme, 0 = enzyme-free background. activation factor at 10 µM. 330,000 tested, 0.16% active. AID 2524;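 active = activation factor of the enzyme at least 2-fold when tested at 20 µM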
# Target sequence (P09923 whole entry, looked up): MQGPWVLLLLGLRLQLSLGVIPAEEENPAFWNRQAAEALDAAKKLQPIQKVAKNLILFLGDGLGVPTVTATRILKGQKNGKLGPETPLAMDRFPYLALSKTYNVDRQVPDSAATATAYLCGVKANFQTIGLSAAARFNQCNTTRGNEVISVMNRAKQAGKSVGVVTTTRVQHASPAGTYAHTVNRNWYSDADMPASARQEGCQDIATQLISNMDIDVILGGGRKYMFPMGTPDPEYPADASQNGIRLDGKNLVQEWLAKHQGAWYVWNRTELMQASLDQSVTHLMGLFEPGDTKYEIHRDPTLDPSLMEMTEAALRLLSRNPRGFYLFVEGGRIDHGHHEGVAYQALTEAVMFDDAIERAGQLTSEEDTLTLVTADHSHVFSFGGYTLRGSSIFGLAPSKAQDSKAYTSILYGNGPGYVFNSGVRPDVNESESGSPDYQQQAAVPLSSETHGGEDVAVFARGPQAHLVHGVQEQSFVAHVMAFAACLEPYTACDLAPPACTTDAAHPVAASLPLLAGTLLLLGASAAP
# mIAP block – blocks mouse intestinal alkaline phosphatase; inhibition, % at 10 µM; AID 2806; purified mouse IAP, CDP-Star luminescence, 30 min; 330,000 tested, 0.2% active;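 active = inhibition of at least 40% at 10 µM in the primary screen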
# mIAP act – increases mouse intestinal alkaline phosphatase activity. muIAP, CDP-Star luminescence, 30 min; hits give high values; 1 = vehicle-only enzyme signal, 0 = enzyme-free wells. 330,000 tested, 0.24% active. activation factor at 10 µM;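 active = activation factor of at least 2 at 20 µM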
#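 System: mouse IAP enzyme. Reagent: CDP-Star chemiluminescent phosphatase substrate. Benchmarks: DMSO wells, no-enzyme wells. Times: 30 min enzyme-substrate-compound incubation at room temperature. Detection: luminescence from enzymatic CDP-Star hydrolysis. Doses: test compounds delivered from DMSO solution.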
# hIAP block – human IAP inhibition; 330,000 tested, 0.12% active; P09923; purified IAP, CDP-Star luminescence, 30 min; inhibition, % at 10 µM; AID 2544;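 active = inhibition reaching a set limit with compound at 10 µM in the primary screen, cut at about 35% in these data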
# bIAP activator – increases bovine intestinal alkaline phosphatase activity; purified bovine IAP, CDP-star luminescence, 30 min; hits give high values; fold of DMSO-control signal, blank-subtracted; activation factor at 20 µM; 200,000 tested, 0.17% active; AID 1016;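 active = activation factor of 2 or more at 20 µM, a signal rise over negative controls twice the positive control's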
# mIAP inh conf – mouse IAP inhibition confirmation | AID 434971 | 11,000 tested, 4.7% active | shares compounds with mIAP block | purified mouse IAP, CDP-Star luminescence, 30 min | inhibition, % at 10 µM;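 active = inhibition of at least 40% at 10 µM in either of the two replicates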
# Hits are given with their value; n = inactive; x = no result shown. Only some compounds are listed: those with a hit (about 0.79% of all), similar ones and a draw of the others.
SMILES,bIAP inh,hIAP activ,mIAP block,mIAP act,hIAP block,bIAP activator,mIAP inh conf
COCc1ccc(CN2CCC(n3nccc3NC(=O)CCCc3ccccc3)CC2)o1,x,n,n,n,n,x,x
S=c1[nH]nc(COc2ccccc2)n1/N=C/C=C/c1ccco1,x,n,51,n,n,x,58
S=c1[nH]nc(-c2n[nH]c3c2CCC3)n1/N=C/C=C/c1ccco1,x,n,50,n,n,x,42
CC(C)N(C)S(=O)(=O)c1ccc(NC(=O)CSC(=S)N2CCCC2)cc1,x,n,n,n,n,x,x
CCNC(=S)NNC(=O)CSc1nc2ccccc2n1C,x,n,n,n,n,x,x
CC[C@@H]1CCCCc2ccccc2[C@H](C(=O)C[C@H](O)CC(C)=O)OC1=O,x,n,n,n,n,x,x
Oc1ccc(/C=N/Nc2cc(N3CCCC3)nc(N3CCCC3)n2)cc1O,n,n,68,n,n,n,76
CC(C)Oc1ccc(CNC(=S)Nc2ccccc2)cc1Cl,x,n,n,n,n,x,x
OC[C@@H]1[C@@H](c2ccccc2)C(c2ccccc2)=NN1c1ccccc1,x,x,n,2.3,x,x,n
O=C(NCc1ccc2c(c1)CCO2)Nc1cccc(C(F)(F)F)c1,x,n,n,3.8,n,x,n
Cc1ccc(S(=O)(=O)N(C)C)cc1NC(=O)Nc1ccccc1F,x,n,n,n,n,x,x
Cn1c(N)c(C(=O)CSc2nnc(NC3CCCCC3)s2)c(=O)n(C)c1=O,x,n,n,n,n,x,x
COc1ccc(OC)c(NC(=O)CCNS(=O)(=O)c2ccc3[nH]c(=O)oc3c2)c1,x,n,47,n,n,x,62
Cc1cc(C)cc(C(=O)Nc2cccc(NC(=O)c3ccco3)c2)c1,x,n,n,n,n,x,x
O=C(/C=C/c1c(F)cccc1Cl)N1CCOCC1,x,n,n,n,n,x,x
Cc1ccc(C(=O)Nc2nc(-c3ccco3)c(-c3ccco3)s2)o1,x,n,64.0,n,n,x,68.4
CC(C(=O)O)N1C(=O)/C(=C/C=C/c2ccco2)SC1=S (stereo unspecified),n,n,54,n,n,n,58
NS(=O)(=O)c1ccc(-c2ccc(/C=C3\SC(=S)N(C4CCS(=O)(=O)C4)C3=O)o2)cc1 (stereo unspecified),x,n,80,n,n,x,87
NC1=NC(=O)/C(=C\c2ccco2)S1,x,n,75,n,n,x,82
CCCCCCc1ccc(N2C[C@H](Cc3ccccc3)[C@@H](CC(=O)NCc3ccc(OC)cc3)C2=O)cc1,x,n,n,n,n,x,x
CCOC(=O)C1=C(C)NC(C)=C(C(=O)OCC)C1C(=O)OCC(=O)NCc1ccco1,x,n,n,n,n,x,x
CCc1nnc(NC(=O)CSc2sc3c(O)cc(=O)[nH]c3c2C#N)s1,x,n,44.4,n,n,x,64.7
Cc1ccc(C)c(NC(=O)CCNS(=O)(=O)c2ccc3[nH]c(=O)oc3c2)c1,x,n,70,n,n,x,82
C=C(C)c1cccc(C(C)(C)NC(=O)Nc2ccc(C(N)=O)cc2)c1,n,n,n,2.2,n,n,n
COc1ccc(CNC(=O)CN(C(=O)c2csnn2)c2cccc3ccccc23)cc1,x,n,n,n,n,x,x
SMILES,bIAP inh,hIAP activ,mIAP block,mIAP act,hIAP block,bIAP activator,mIAP inh conf
FC(F)Sc1ccc(NC(=S)NC2CCC(NC(=S)Nc3ccc(SC(F)F)cc3)CC2)cc1 (stereo unspecified),n,n,n,2.5,n,n,n
O=C1/C(=C\c2ccco2)SC(=S)N1C1CCCCC1,x,n,40,n,n,x,52
COc1ccc(OC)c(/C=N/NC(=O)c2[nH]ncc2Br)c1,x,n,n,n,n,x,x
CCN1C(=O)/C(=C2\SC(=S)N(NC(=O)c3cccnc3)C2=O)c2ccccc21,x,n,49,n,n,x,64
CN(C)/C=N/NC(=O)C1Cc2c(ccc3ccccc23)O1 (stereo unspecified),x,n,n,n,n,x,x
Cc1c(C(=O)NC2CC(=O)N(c3ccc4c(c3)OCCO4)C2)cccc1[N+](=O)[O-] (stereo unspecified),x,n,n,n,n,x,x
O=C(O)c1ccccc1NS(=O)(=O)c1ccc2c3c(cccc13)C(=O)N2,n,n,n,n,n,n,x
CCC(C)[C@H](NC(=O)N1CCn2c1nc1ccccc12)C(=O)NCc1ccccc1 (stereo partly specified),x,n,n,n,n,x,x
COc1ccccc1NC(=O)CCNS(=O)(=O)c1ccc2[nH]c(=O)oc2c1,x,n,41,n,n,x,74
N#C/C(=C/c1ccco1)C(N)=S,x,n,47.0,n,n,x,56.5
COc1cccc(NC(=O)CN(C)S(=O)(=O)c2ccc3[nH]c(=O)oc3c2)c1,x,n,42,n,n,x,46
CCn1c(=O)c2ccccc2n(CC(=O)NC2CCCCC2)c1=O,x,n,n,n,n,x,x
CCSc1nnc(NC(=O)CSc2sc3c(O)cc(=O)[nH]c3c2C#N)s1,x,n,n,n,n,x,x
CSC(=NC#N)N1CCN(c2ccc([N+](=O)[O-])cc2)CC1,n,n,n,n,n,n,x
Cc1cc(O)c(C=O)c2c1C(=O)Oc1c(CO)c(O)c3c(c1O2)C(O)OC3=O (stereo unspecified),n,n,87,n,n,n,62
Cc1ccc(N(CC(=O)NCc2ccccc2)C(=O)CCC(=O)Nc2ccccn2)cc1,x,n,n,n,n,x,x
O=C(CCl)Nc1nc(-c2ccco2)c(-c2ccco2)s1,n,n,76.8,n,n,n,73.9
